Reference: article PMC5632530 (Cell, 2017)
Each block holds one molecule with its values, some of them ahead of it.

Legend:
PPARγ = target: T1, PPARγ (Homo sapiens, UniProt P37231); test: PPARγ luciferase reporter assay, direct modulation of PPARγ; format: cell-based
T1 sequence (P37231 238-503 limits assumed): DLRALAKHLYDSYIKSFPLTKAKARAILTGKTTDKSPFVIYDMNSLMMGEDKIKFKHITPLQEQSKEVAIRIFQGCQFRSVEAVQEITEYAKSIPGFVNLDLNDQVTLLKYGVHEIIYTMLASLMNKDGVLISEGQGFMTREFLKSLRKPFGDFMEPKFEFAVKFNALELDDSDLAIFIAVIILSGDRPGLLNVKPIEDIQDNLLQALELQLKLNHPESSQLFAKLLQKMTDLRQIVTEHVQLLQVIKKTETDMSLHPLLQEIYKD

[1] = tested on: 3T3-L1 mouse preadipocytes; test: Adipocyte phenotypic screen: lipid accumulation by Nile Red; format: cell-based; conditions: for effect of co-treatment on the pro-adipogenic effects of 25: 10 μM with 25 (10 μM), Nile Red staining or adipogenic gene expression; for adipogenic activity in adipogenesis-related assays, in words: compounds 10 μM, 3T3-L1
Method in brief: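 3T3-L1 preadipocytes were induced two days post-confluence with dexamethasone (1 μM), IBMX (0.5 mM) and insulin (1 μg/ml), plus DMSO (0.1%), test compound (10 μM), test compound with probe, or rosiglitazone (2 μM). They were stained with Nile Red and Hoechst at day 7 of differentiation, imaged, and harvested for RNA. Mean ± SD, n = 3.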

PTGR2 [2] = target: T2, PTGR2 (Homo sapiens, UniProt Q8N8N7); format: binding
Method in brief: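 HEK293T cells were transiently transfected with C-terminally FLAG-tagged human PTGR2 (pRK5, PEI). Cells at ~90% confluence were washed and treated in serum-free medium with probe plus competitor or DMSO for 30 min at 37°C, then irradiated at 365 nm for 10 min. Lysates (1 mg/mL) were clicked to TAMRA azide (25 μM) and fluorescence was read on gel. Curves: mean ± SD (n = 3 or 4), four-parameter fit.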

PTGR2 [3] = target: T2, PTGR2; test: cell-based
ZADH2 = target: T3, ZADH2 (Homo sapiens, UniProt Q8N4Q0); test: MS-based competitive profiling with FFF 8: cross-reactivity with ZADH2; format: binding; conditions: competition of FFF 8 labeling
T3 sequence (Q8N4Q0 1-377): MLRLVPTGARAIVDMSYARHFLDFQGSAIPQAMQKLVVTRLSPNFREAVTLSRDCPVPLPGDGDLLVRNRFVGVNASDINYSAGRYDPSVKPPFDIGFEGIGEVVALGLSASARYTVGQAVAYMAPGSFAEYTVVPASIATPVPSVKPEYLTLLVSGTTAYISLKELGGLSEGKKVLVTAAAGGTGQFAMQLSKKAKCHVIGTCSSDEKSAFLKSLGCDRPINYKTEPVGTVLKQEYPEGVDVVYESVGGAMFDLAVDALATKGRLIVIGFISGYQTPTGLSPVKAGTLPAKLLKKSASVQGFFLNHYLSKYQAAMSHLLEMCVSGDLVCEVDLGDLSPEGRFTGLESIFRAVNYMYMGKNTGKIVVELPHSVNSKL
Method in brief: (§1)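 SILAC-labeled HEK293T cells were used: heavy cells received FFF probe plus competitor and light cells received probe plus DMSO, in serum-free medium for 30 min at 37°C, followed by 365 nm UV for 10 min. Lysates (1.5 mg/mL) were mixed 1:1, clicked to biotin-azide, streptavidin-enriched, trypsin-digested and analysed by LC-MS. Ratios were averaged from ≥2 biological replicates.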

endogenous PTGR2 = endogenous PTGR2 (Homo sapiens, UniProt Q8N8N7); format: binding
Method in brief: as §1

PTGR2 [4] = target: T2, PTGR2; format: cell-based; conditions: cells recombinantly expressing PTGR2
Method in brief: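 HEK293T cells were co-transfected (PEI) with a UAS-luciferase reporter, GAL4-DBD or GAL4-DBD::PPARγ-LBD, and full-length PTGR2 as indicated. After 24 hr they were treated with DMSO, 15-keto-PGE2 (20 μM), test compounds, or rosiglitazone (2 μM) control. After 16 hr cells were lysed and luciferase activity was measured.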

PTGR2 [5] = target: T2, PTGR2; test: In vitro LCMS-based activity assay for PTGR2; format: biochemical
human PGRMC2 [6] = target: T4, human PGRMC2 (Homo sapiens, UniProt O15173); test: In vitro gel-based competition of FFF probe 25 labeling of PGRMC2; format: binding
T4 sequence (O15173 1-223): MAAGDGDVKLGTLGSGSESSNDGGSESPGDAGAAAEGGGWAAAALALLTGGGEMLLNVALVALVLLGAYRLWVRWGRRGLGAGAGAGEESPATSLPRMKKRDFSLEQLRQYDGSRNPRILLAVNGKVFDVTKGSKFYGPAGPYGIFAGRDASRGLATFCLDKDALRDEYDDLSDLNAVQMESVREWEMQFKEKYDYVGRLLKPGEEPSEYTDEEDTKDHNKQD
Method in brief: (§2)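 HEK293T cells were transfected with human PGRMC2 and lysed 48 hr later. Lysates (1 mg/mL) were incubated with probe and competitor or DMSO for 30 min at room temperature, UV-irradiated, clicked to TAMRA azide, and analysed by in-gel fluorescence. Blockade curves: mean ± SD (n = 3 or 4), four-parameter non-linear fit.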

PGRMC1 = PGRMC1 (Mus musculus, UniProt O55022); test: Quantitative proteomic; format: binding; conditions: 10 μM
non-adipocyte cell lines = test: Lipid accumulation in non-adipocyte cell lines; format: cell-based
human PGRMC2 [7] = target: T4, human PGRMC2; format: binding; conditions: HEK293T cells
Method in brief: as §2

PGRMC2 = target: T5, PGRMC2 (Mus musculus, UniProt Q80UU9); test: Quantitative proteomic; format: binding
T5 sequence (Q80UU9 1-217): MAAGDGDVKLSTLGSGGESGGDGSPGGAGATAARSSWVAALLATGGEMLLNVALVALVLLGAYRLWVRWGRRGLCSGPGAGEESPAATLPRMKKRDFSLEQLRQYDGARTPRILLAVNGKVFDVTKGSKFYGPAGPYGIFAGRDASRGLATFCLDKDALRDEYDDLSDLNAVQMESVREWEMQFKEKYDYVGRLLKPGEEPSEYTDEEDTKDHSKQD

cathepsin B (CTSB) = cathepsin B (CTSB) (Homo sapiens, UniProt P07858); test: Competition of FFF 9 labeling of the active-site proximal peptide of CTSB; format: binding
Method in brief: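 Cells were treated with probe (200–250 μM) with or without competitor in serum-free DMEM, UV-crosslinked, and lysed. Probe-labeled proteins were clicked to light or heavy biotin-TEV-azide (100 μM final) with CuSO4, TBTA and TCEP. Samples were combined, streptavidin-enriched, trypsin-digested on bead and released by TEV cleavage (50 mM Tris pH 8, 0.5 mM EDTA, 1 mM DTT). Probe-modified peptides were quantified by LC-MS.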

T2 sequence (Q8N8N7 whole entry): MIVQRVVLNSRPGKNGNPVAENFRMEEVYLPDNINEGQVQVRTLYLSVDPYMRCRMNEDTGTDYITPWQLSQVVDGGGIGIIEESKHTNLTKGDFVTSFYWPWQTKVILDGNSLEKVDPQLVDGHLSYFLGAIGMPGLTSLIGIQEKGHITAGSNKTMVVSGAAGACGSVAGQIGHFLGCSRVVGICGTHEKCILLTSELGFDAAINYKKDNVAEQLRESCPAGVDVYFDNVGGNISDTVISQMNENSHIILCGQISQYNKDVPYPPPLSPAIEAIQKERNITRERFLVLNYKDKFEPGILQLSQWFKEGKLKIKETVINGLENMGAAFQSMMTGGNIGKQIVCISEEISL
Sequence of endogenous PTGR2 (Q8N8N7 whole entry): as above
Sequence of PGRMC1 (O55022 whole entry): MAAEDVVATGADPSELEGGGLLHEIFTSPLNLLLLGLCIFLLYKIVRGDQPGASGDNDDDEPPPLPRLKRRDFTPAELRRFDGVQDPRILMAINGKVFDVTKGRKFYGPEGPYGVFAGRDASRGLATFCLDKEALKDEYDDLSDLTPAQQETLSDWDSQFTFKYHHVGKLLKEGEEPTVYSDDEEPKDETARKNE

Structure (SMILES): COc1ccccc1C1CCN(S(=O)(=O)Cc2ccccc2)CC1 [Compound 23, 1-(Benzylsulfonyl)-4-(2-methoxyphenyl)piperidine]
direct modulation of PPARγ (PPARγ): neither 22 nor 23 directly modulated PPARγ

Structure (SMILES): CC(C)(C)OC(=O)CN(Cc1ccc(Cl)cc1)Cc1ccc([N+](=O)[O-])s1 [GSK4112, reference compound]
effect of co-treatment on the pro-adipogenic effects of 25 [1]: had no effect

increase in potency relative to 20, competition of 8-labeling (PTGR2 [2]): > 20 fold
IC50 (PTGR2 [3]): ~700 nM
cross-reactivity with ZADH2, sequence-related homolog of PTGR2 (ZADH2): did not cross-react
inhibition of FFF 8 labeling of endogenous PTGR2 (endogenous PTGR2; 5 μM, HEK293T cells): complete inhibition
proteome-wide selectivity in blocking FFF 8 labeling, in words (endogenous PTGR2; HEK293T cells): excellent selectivity
inhibition at 0.5 µM (endogenous PTGR2; read-out: inhibition of FFF 8 labeling of endogenous PTGR2): ~80%
rescue of 15-keto-PGE2-dependent PPARγ transcriptional activity (PTGR2 [4]): concentration-dependent rescue
increase in potency relative to 20, 15-keto-PGE2 reductase activity (PTGR2 [5]): > 20 fold
Structure (SMILES): COc1ccccc1N1CCN(C(=O)Cc2ccccc2)CC1 [Compound 22, 1-(4-(2-Methoxyphenyl)piperazin-1-yl)-2-phenylethan-1-one]
direct modulation of PPARγ (PPARγ): neither 22 nor 23 directly modulated PPARγ

Structure (SMILES): CCCC(=O)N[C@@H](CC(C)C)C(=O)NCCc1ccc2c(c1)OCO2 [Compound 30, (S)-N-(2-(benzo[d][1,3]dioxol-5-yl)ethyl)-2-butyramido-4-methylpentanamide]
adipogenic activity in adipogenesis-related assays, in words [1]: inactive controls

Structure (SMILES): CCOC(=O)C1Cc2ccccc2CN1C(=O)c1ccc(SC)s1 (centres unmarked) [SR8278, reference compound]
effect of co-treatment on the pro-adipogenic effects of 25 [1]: blocked

IC50 (human PGRMC2 [6]): 130 nM
Structure (SMILES): C=CC1=C(C)c2cc3[nH]c(cc4nc(cc5[nH]c(cc1n2)c(C)c5CCC(=O)O)C(CCC(=O)O)=C4C)c(C)c3C=C [protoporphyrn IX]

Structure (SMILES): CCCC(=O)N[C@@H](C)C(=O)Nc1cc(OC)c2ccccc2c1 [Compound 28, (S)-N-(1-((4-methoxynaphthalen-2-yl)amino)-1-oxopropan-2-yl)butyramide]
adipogenic activity in adipogenesis-related assays, in words [1]: largely inactive

enrichment of PGRMC1 by 25 over 26 (PGRMC1): not preferentially enriched
labeling of recombinant human PGRMC2 by FFF probe (human PGRMC2 [7]): strongly labeled
preferential enrichment of PGRMC2 by 25 over 26 (SILAC ratio) (PGRMC2; 10 μM each, 30 min): > 3 fold
Structure (SMILES): C#CCCC1(CCC(=O)N[C@@H](CC(C)C)C(=O)Nc2ccc3ccccc3c2)N=N1 [Compound 25, (S)-2-(3-(3-(but-3-yn-1-yl)-3H-diazirin-3-yl)propanamido)-4-methyl-N-(naphthalen-2-yl)pentanamide]
lipid accumulation, in words ([1]; Nile Red): one of the highest levels of lipid accumulation
lipid accumulation in non-adipocyte cell lines (non-adipocyte cell lines): did not induce lipid accumulation

blockade of probe 9 interaction with CTSB peptide (aa 315–332) (cathepsin B (CTSB)): blocked
Structure (SMILES): CC(NC(=O)[C@H](Cc1ccccc1)NC(=O)OCc1ccccc1)C(=O)CF (some centres unmarked) [Z-FA-FMK]

competition of 25 (10 μM) enrichment of PGRMC2 (SILAC ratio) (PGRMC2; 10× competitor): > 3 fold
Structure (SMILES): CCCC(=O)N[C@@H](CC(C)C)C(=O)Nc1ccc2ccccc2c1 [Compound 27, (S)-2-butyramido-4-methyl-N-(naphthalen-2-yl)pentanamide]
adipogenic activity in adipogenesis-related assays, in words [1]: active
blockade of 25 labeling of recombinant human PGRMC2 by competitor (human PGRMC2 [7]): blocked in a concentration-dependent manner

Structure (SMILES): CCCC(=O)N[C@@H](CC(C)C)C(=O)N[C@H]1CCCc2ccccc21 [Compound 29, (S)-2-butyramido-4-methyl-N-((S)-1,2,3,4-tetrahydronaphthalen-1-yl)pentanamide]
adipogenic activity in adipogenesis-related assays, in words [1]: inactive controls

Structure (SMILES): C#CCCC1(CCC(=O)N[C@@H](C)C(=O)Nc2cc(OC)c3ccccc3c2)N=N1 [Compound 26, (S)-3-(3-(but-3-yn-1-yl)-3H-diazirin-3-yl)-N-(1-((4-methoxynaphthalen-2-yl)amino)-1-oxopropan-2-yl)propanamide]
adipogenic activity in adipogenesis-related assays, in words [1]: much less adipogenic activity
